Experimental data published in PMC4298165 (Cell, 2014).

Tests used:
[1] = test system: TRiC; assay: Crosslinking-mass spectrometry; type: binding; settings: DSS crosslinking, trypsin, tandem MS, xQuest
How it was run: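 Intact TRiC crosslinked with DSS to full-length actin, tubulin or HIV Gag. Crosslinked samples were trypsin-digested and enriched for crosslinked species before MS. Crosslink sites on CCT subunits were mapped onto the apical-domain structure.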

[2] = test system: ApiCCT3; assay: NMR chemical-shift mapping, 15N-labeled p6 with unlabeled ApiCCT3; type: binding; settings: 15N-1H HSQC, 0, 2.5, 5 and 10-fold excess ApiCCT3
How it was run: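 Recombinant p6 was expressed with 15N/13C isotope labeling and purified. Chemical-shift mapping used 300 µM protein samples on an 800 MHz spectrometer with a cryogenic probe.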

[3] = test system: ApiCCT3; type: binding; settings: 15N-1H HSQC
[4] = test system: endogenous TRiC; assay: Biotin affinity isolation from HEK293 extracts and TRiC immunoblot; type: binding, human; settings: biotinylated peptide, HEK293 extract, immunoblot against CCT5 and CCT2
[5] = test system: CCT3; settings: cited from earlier work
[6] = test system: intact purified TRiC; assay: NMR chemical shift perturbation of 15N p6 with intact purified TRiC; type: binding; settings: Fig. S4D
[7] = test system: p6; assay: SPR kinetics of ApiCCT3 alanine mutants on immobilized p6; type: binding, HIV; settings: 31 surface-exposed residues substituted
[8] = target: T1, apical domain of CCT3 (ApiCCT3) (UniProt P49368 210-380); assay: SPR
T1 sequence (looked up): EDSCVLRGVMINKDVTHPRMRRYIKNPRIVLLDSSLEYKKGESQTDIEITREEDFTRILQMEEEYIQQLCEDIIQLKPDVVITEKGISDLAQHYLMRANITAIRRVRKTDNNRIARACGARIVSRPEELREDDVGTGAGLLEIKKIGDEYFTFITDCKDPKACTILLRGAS

Question: With actin as the molecule, how does the “location of heterotypic TRiC crosslinks” value [1] read?
Answer: Its value is “localized to substrate determinants previously implicated in TRiC binding”.

Question: With “p6: 54 amino acid long HIV protein p6 (LQSRPEPTAPPEESFRSGVETTTPPQKQEPIDKELYPLTSLRSLFGNDPSSQ)” as the molecule, how does the “chemical shift perturbation of 15N-p6 by ApiCCT3” value [2] read?
Answer: Its value is “concentration-dependent chemical shift perturbation in a subset of peaks”.

Question: And the “chemical shift perturbation of 15N-ApiCCT3” value ([3]; 300 µM protein sample, 800 MHz, 0, 5, 10, 20-fold excess p6 (Fig. 2))?
Answer: Its value is “concentration-dependent shifts in a specific subset of peaks”.

Question: And the “number of ApiCCT3 peaks perturbed weakly” value ([3]; > 0.1 p.p.m.)?
Answer: The value was 4 peaks.

Question: And the “number of ApiCCT3 peaks strongly perturbed” value ([3]; > 0.2 p.p.m.)?
Answer: Its value is 5 peaks.

Question: What about the “binding to endogenous TRiC” value [4] of the same molecule?
Answer: Its value is “bound TRiC”.

Question: What about the “association with CCT3” value [5] of the same molecule?
Answer: Its value is “associate directly with subunit CCT3 of TRiC”.

Question: And the “chemical shift perturbation of 15N p6 by intact TRiC” value [6]?
Answer: The value was “the same subset of p6 residues was affected upon addition of intact TRiC”.

B1: Y274A (protein)
chain: MMGHRPVLVLSQNTKRESGRKVQSGNINAAKTIADIIRTCLGPKSMMKMLLDPMGGIVMTNDGNAILREIQVQHPAAKSMIEISRTQDEEVGDGTTSVIILAGEMLSVAEHFLEQQMHPTVVISAYRKALDDMISTLKKISIPVDISDSDMMLNIINSSITTKAISRWSSLACNIALDAVKMVQFEENGRKEIDIKKYARVEKIPGGIIEDSCVLRGVMINKDVTHPRMRRYIKNPRIVLLDSSLEYKKGESQTDIEITREEDFTRILQMEEEAIQQLCEDIIQLKPDVVITEKGISDLAQHYLMRANITAIRRVRKTDNNRIARACGARIVSRPEELREDDVGTGAGLLEIKKIGDEYFTFITDCKDPKACTILLRGASKEILSEVERNLQDAMQVCRNVLLDPQLVPGGGASEMAVAHALTEKSKAMTGVEQWPYRAVAQALEVIPRTLIQNCGASTIRLLTSLRAKHTQENCETWGVNGETGTLVDMKELGIWEPLAVKLQTYKTAVETAVLLLRIDDIVSGHKKKGDDQSRQGGAPDAGQE
Question: For B1, which “impact of Ala substitution in ApiCCT3 on p6 binding” value [7] is on record?
Answer: The value was “no impact on p6 binding”.

B2: HIV protein p6 (natural protein)
chain: LQSRPEPTAPPEESFRSGVETTTPPQKQEPIDKELYPLTSLRSLFGNDPSSQ
Question: For B2, which Kd [8] is on record?
Answer: The Kd was 250 to 500 nM.

B3: tubulin: full length physiological substrate of TRiC (protein)
chain: MREIIHISTGQCGNQIGAAFWETICGEHGLDFNGTYHGHDDIQKERLNVYFNEASSGKWVPRSINVDLEPGTIDAVRNSAIGNLFRPDNYIFGQSSAGNVWAKGHYTEGAELVDSVMDVIRREAEGCDSLQGFQITHSLGGGTGSGMGTLLISKIREEFPDRMMATFSVLPSPKTSDTVVEPYNATLSVHQLVEHSDETFCIDNEALYDICQRTLKLNQPSYGDLNNLVSSVMSGVTTSLRYPGQLNSDLRKLAVNLVPFPRLHFFMVGYAPLTAIGSQSFRSLTVPELTQQMFDAKNMMAAADPRNGRYLTVAAFFRGKVSVKEVEDEMHKVQSKNSDYFVEWIPNNVQTAVCSVAPQGLDMAATFIANSTSIQELFKRVGDQFSAMFKRKAFLHWYTSEGMDELEFSEAESNMNDLVSEYQQYQEATVEDDEEVDENGDFGAPQNQDEPITENFE
Question: Which “crosslinks to TRiC subunits” value [1] does the source give for B3 here?
Answer: Its value is “crosslinked to multiple TRiC subunits through specific regions in the polypeptide”.

Question: What about the “location of heterotypic TRiC crosslinks” value [1] of the same molecule?
Answer: Its value is “localized to substrate determinants previously implicated in TRiC binding”.
